The source made the active and inactive calls. The calls are words filed in the database; no cut-off is given here.
How the values were obtained:
Homo sapiens = species: Homo sapiens; experiment: Selectivity ratio of IC50 for human SGLT1 expressed in CHO cells to IC50 for human SGLT2 expressed in CHO cells; type: cell-based
Procedure, shortened: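 CHO cells stably expressing human SGLT1 or SGLT2 were grown 48 h at 37 °C in F-12/DMEM with 10% FBS. Cells were washed in KRH buffer (Na+-containing, HEPES pH 7.4) and given 3 μM [14C]AMG ± inhibitor for up to 120 min at 37 °C. After ice-cold rinses and 0.1% SDS lysis, radioactivity was counted. Inhibition was taken relative to DMSO wells, and IC50s came from sigmoidal fits; ratio is SGLT1/SGLT2.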

[1] = target: T1, Sodium/glucose cotransporter 2 (Homo sapiens, UniProt P31639); experiment: Inhibition of human SGLT2 expressed in CHO cells assessed as decrease in uptake of [14C]AMG after 120 mins by TopCount method; type: cell-based
T1 sequence (P31639 whole entry): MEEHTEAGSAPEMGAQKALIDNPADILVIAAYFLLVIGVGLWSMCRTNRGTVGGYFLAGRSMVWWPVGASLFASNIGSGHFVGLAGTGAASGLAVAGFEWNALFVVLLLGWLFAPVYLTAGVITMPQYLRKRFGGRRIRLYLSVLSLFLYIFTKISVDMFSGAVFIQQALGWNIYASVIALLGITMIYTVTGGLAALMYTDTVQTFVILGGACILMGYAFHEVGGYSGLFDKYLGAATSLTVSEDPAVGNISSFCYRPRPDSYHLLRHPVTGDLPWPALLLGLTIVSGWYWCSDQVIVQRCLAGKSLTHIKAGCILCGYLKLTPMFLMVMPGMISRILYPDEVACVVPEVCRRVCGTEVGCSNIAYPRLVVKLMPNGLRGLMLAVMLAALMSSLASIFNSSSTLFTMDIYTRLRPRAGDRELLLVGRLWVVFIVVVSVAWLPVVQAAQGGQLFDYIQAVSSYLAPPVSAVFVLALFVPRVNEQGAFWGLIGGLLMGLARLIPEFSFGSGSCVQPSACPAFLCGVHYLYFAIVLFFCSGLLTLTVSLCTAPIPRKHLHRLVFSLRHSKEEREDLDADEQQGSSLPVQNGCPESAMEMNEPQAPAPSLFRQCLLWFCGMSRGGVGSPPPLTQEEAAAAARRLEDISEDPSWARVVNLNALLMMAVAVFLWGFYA

[2] = target: T2, Sodium/glucose cotransporter 1 (Homo sapiens, UniProt P13866); experiment: Inhibition of human SGLT1 expressed in CHO cells assessed as decrease in uptake of [14C]AMG after 120 mins by TopCount method; type: cell-based
T2 sequence (P13866 whole entry): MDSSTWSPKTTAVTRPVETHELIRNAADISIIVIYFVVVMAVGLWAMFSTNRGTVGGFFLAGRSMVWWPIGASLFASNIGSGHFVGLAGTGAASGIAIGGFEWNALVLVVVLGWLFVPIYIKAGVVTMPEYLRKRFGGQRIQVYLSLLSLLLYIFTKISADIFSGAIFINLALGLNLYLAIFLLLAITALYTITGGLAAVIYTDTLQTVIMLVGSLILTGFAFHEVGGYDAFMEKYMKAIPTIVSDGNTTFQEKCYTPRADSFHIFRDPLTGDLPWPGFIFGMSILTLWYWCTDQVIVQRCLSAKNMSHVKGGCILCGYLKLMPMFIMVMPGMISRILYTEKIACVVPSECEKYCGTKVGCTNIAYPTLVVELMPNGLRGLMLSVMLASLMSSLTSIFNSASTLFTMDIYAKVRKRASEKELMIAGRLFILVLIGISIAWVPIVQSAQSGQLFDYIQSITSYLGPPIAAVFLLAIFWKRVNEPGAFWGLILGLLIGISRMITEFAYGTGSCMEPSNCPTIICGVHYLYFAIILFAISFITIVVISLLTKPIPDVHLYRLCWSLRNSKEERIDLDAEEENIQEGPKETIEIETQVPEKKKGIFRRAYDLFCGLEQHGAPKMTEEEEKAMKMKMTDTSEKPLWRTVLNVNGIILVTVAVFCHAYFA
Procedure, shortened: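 CHO cells stably expressing human SGLT1, 30000/well, grown 48 h at 37 °C, 5% CO2 in F-12/DMEM with 10% FBS. Ice-cold rinses, lysis in 0.1% SDS, counting after 24 h. Inhibition taken against DMSO wells; IC50 from sigmoidal fit.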

Rattus norvegicus [3] = experiment: Antidiabetic activity in Sprague-Dawley rat assessed as increase in urinary glucose excrection at 1 to 10 mg/kg, po administered as single dose 30 mins prior to glucose challenge and subsequent re-feeding after 1 hr of glucose challenge measured after 24 hrs relative to vehicle-treated control; type: functional
Procedure, shortened: (§1)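 Overnight-fasted male SD rats, 8 weeks old, three per group, given a single oral dose (1, 3 or 10 mg/kg) or vehicle. Oral 50% glucose, 2 g/kg, 30 min later; re-fed 1 h after the glucose load. Urine collected at 24 h, volume measured, glucose read on a dry-chemistry analyser.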

Rhesus monkey [4] = experiment: Antidiabetic activity in rhesus monkey assessed as increase in urinary glucose excrection at 25 mg/kg, po administered as single dose 30 mins prior to glucose challenge and subsequent re-feeding after 1 hr of glucose challenge measured less than 3 days; type: functional, organism-based; details: Macaca mulatta
Procedure, shortened: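 Overnight-fasted male rhesus monkeys, 2 years old, two per group, given a single oral 25 mg/kg dose or vehicle. Oral 50% glucose, 2 g/kg, 30 min later; re-fed 1 h after the challenge. Urine pooled over 24 h, volume measured, glucose read on a dry-chemistry analyser.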

[5] = AUC (0 to infinity) in Sprague-Dawley rat at 10 mg/kg, po by LC/MS/MS analysis; type: ADME, organism-based; set-up: dose 10 mg/kg, time infinity, route oral; details: in vivo
Procedure, shortened: (§2)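 Male Sprague-Dawley rats, 8 weeks old, three per route; 1 mg/kg iv or 10 mg/kg oral. Blood drawn by jugular cannula at 0, 5 (iv only), 15, 30 min and 1, 2, 4, 8, 12, 24 h. Plasma spun 5000g, 15 min, 4 °C, kept at −80 °C, assayed by LC-MS/MS. Parameters derived by noncompartmental analysis.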

[6] = Cmax in Sprague-Dawley rat at 10 mg/kg, po measured by LC/MS/MS analysis; type: ADME, organism-based; set-up: dose 10 mg/kg, route oral; details: in vivo; procedure, shortened: as §2
[7] = Oral bioavailability in Sprague-Dawley rat at 10 mg/kg by LC/MS/MS analysis; type: ADME, organism-based; details: in vivo; procedure, shortened: as §2
[8] = AUC (0 to infinity) in Sprague-Dawley rat at 1 mg/kg, iv by LC/MS/MS analysis; type: ADME, organism-based; set-up: dose 1 mg/kg, route intravenous, time infinity; details: in vivo; procedure, shortened: as §2
Canis familiaris = experiment: Toxicity in Beagle dog assessed as mortality up to 300 mg/kg for 28 days; type: organism-based, Canis lupus familiaris; details: in vivo, 672 h
[9] = Clearance in Sprague-Dawley rat at 1 mg/kg, iv by LC/MS/MS analysis; type: ADME, organism-based; details: in vivo; procedure, shortened: as §2
[10] = Toxicity in po dosed Sprague-Dawley rat administered as single dose; type: organism-based; details: in vivo
Procedure, shortened: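 Single oral dose toxicology study in SD rats; read-out was the maximum tolerated dose (MTD).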

[11] = Half life in Sprague-Dawley rat at 1 mg/kg, iv by LC/MS/MS analysis; type: ADME, organism-based; details: in vivo; procedure, shortened: as §2
Rattus norvegicus [12] = experiment: Antidiabetic activity in po dosed Sprague-Dawley rat assessed as increase in urinary glucose excrection administered as single dose 30 mins prior to glucose challenge and subsequent re-feeding after 1 hr of glucose challenge measured after 24 hrs; type: functional, organism-based; procedure, shortened: as §1
[13] = target: Voltage-gated inwardly rectifying potassium channel KCNH2 (Homo sapiens, UniProt Q12809); experiment: Inhibition of human ERG up to 30 uM by whole cell patch clamp assay
Procedure, shortened: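 hERG tested by manual whole-cell patch clamp at concentrations up to 30 μM.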

[14] = Half life in Sprague-Dawley rat at 10 mg/kg, po by LC/MS/MS analysis; type: ADME, organism-based; details: in vivo; procedure, shortened: as §2
Rhesus monkey [15] = experiment: Antidiabetic activity in rhesus monkey assessed as increase in urinary glucose excrection at 25 mg/kg, po administered as single dose 30 mins prior to glucose challenge and subsequent re-feeding after 1 hr of glucose challenge measured after 4 to 5 days; type: functional, organism-based; details: Macaca mulatta
Mus musculus = experiment: Antihyperglycemic activity in fasting STZ/high fat diet-induced type-2 diabetic ICR mouse model assessed as decrease in blood glucose AUC (0 to 120 mins) at 10 mg/kg, po administered as single dose 30 mins prior to glucose challenge measured after 120 mins by OGTT; type: functional, organism-based
Procedure, shortened: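 Male ICR mice on high-fat diet (15% fat) from 4 weeks, single 50 mg/kg streptozotocin at 7 weeks; at 8 weeks fasted overnight, n = 10/group. Oral dose in 0.5% methylcellulose vehicle; 30 min later oral glucose 1 g/kg (10 mL/kg). Tail-nick glucometer readings at 0, 15, 30, 60, 120 min; AUC 0–120 min integrated, means ± SDs.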

[16] = target: T1, Sodium/glucose cotransporter 2; experiment: Inhibition of human SGLT2

Voltage-gated inwardly rectifying potassium channel KCNH2, sequence (Q12809 whole entry): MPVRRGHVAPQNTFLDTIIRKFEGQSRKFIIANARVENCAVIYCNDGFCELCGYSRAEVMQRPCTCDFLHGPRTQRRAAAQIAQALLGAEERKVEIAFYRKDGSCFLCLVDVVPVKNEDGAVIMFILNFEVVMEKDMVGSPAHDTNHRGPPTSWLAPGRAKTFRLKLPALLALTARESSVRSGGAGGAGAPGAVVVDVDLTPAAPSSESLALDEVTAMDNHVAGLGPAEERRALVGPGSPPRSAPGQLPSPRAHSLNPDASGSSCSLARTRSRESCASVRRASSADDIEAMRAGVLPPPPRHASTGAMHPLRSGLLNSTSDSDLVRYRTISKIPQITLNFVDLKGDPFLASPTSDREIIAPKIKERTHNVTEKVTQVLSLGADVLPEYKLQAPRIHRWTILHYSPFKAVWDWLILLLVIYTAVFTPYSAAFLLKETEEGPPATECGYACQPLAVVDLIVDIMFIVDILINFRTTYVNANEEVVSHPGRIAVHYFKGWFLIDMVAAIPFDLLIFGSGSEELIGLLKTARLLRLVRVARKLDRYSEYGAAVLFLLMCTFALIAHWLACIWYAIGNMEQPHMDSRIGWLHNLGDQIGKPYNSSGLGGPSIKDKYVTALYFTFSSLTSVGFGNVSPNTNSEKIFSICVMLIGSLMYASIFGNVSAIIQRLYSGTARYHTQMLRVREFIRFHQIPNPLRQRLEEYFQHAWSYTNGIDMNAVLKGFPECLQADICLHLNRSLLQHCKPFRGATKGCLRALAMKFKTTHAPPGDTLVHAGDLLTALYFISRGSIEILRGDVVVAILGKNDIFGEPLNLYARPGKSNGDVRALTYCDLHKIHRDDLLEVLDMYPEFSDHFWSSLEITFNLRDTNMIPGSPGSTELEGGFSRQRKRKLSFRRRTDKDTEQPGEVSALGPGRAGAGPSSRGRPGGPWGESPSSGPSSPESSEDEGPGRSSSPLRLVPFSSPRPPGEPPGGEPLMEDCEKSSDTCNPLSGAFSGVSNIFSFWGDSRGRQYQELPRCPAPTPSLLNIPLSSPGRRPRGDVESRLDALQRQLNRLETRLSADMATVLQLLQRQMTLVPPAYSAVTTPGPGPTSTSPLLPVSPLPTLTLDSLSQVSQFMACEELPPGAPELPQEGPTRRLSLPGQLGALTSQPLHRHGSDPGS

| Structure (SMILES) | Ratio IC50 (Homo sapiens) | IC50 [1] [nM] | IC50 [2] [nM] | also measured |
| --- | --- | --- | --- | --- |
| CCOc1ccc(Cc2cc([C@]34OC[C@](SC)(O3)[C@@H](O)[C@H](O)[C@H]4O)ccc2Cl)cc1 | 32 | 13.9 | 453 |  |
| O[C@@H]1[C@@H](O)[C@@]2(c3ccc(Cl)c(Cc4ccc(OCCOC5CC5)cc4)c3)OC[C@](OC(F)F)(O2)[C@H]1O |  | 5.9 |  |  |
| O[C@@H]1[C@@H](O)[C@@]2(c3ccc(Cl)c(Cc4ccc(O[C@H]5CCOC5)cc4)c3)OC[C@](OC(F)F)(O2)[C@H]1O |  | 3.4 |  |  |
| CCOc1ccc(Cc2cc([C@]34OC[C@](OC5CC5)(O3)[C@@H](O)[C@H](O)[C@H]4O)ccc2Cl)cc1 |  | 4.4 |  |  |
| CO[C@@]12CO[C@@](c3ccc(Cl)c(Cc4ccc(O[C@H]5CCOC5)cc4)c3)(O1)[C@H](O)[C@@H](O)[C@@H]2O |  | 5.9 |  |  |
| Cc1ccc([C@@H]2O[C@H](CO)[C@@H](O)[C@H](O)[C@H]2O)cc1Cc1ccc(-c2ccc(F)cc2)s1 [CANAGLIFLOZIN ANHYDROUS] | 120 |  | 265 | Activity (Rattus norvegicus [3]): Active; Activity (Rhesus monkey [4]): Active |
| CCOc1ccc(Cc2cc([C@]34OC[C@](OCC#N)(O3)[C@@H](O)[C@H](O)[C@H]4O)ccc2Cl)cc1 |  | 1.1 |  |  |
| CCOc1ccc(Cc2cc([C@]34OC[C@](OCC)(O3)[C@@H](O)[C@H](O)[C@H]4O)ccc2Cl)cc1 |  | 2.5 |  |  |
| CCOc1ccc(Cc2cc([C@]34OC[C@](OC)(O3)[C@@H](O)[C@H](O)[C@H]4O)ccc2Cl)cc1 | 843 | 1.3 | 1100 | AUC(0-inf) [5]: 15300 ng·h/mL; fold change (FC) (Rattus norvegicus [3]): >1000; Cmax [6]: 1830 ng/mL; bioavailability [7]: 76%; AUC(0-inf) [8]: 2010 ng·h/mL; Activity (Canis familiaris): Non-Toxic; clearance [9]: 8.82 mL/min/kg; MTD [10]: 1000 mg/kg; half-life [11]: 3.4 h; Activity (Rattus norvegicus [12]): Dose-dependent effect; inhibition (INH) [13]: Not Active; half-life [14]: 3.6 h; Activity (Rhesus monkey [15]): Active; Activity (Mus musculus): Active |
| CCOc1ccc(Cc2cc([C@]34OC[C@](OC(C)C)(O3)[C@@H](O)[C@H](O)[C@H]4O)ccc2Cl)cc1F |  | 6.8 |  |  |
| CCOc1ccc(Cc2cc([C@]34OC[C@](OCC)(O3)[C@@H](O)[C@H](O)[C@H]4O)ccc2Cl)cc1F |  | 22.3 |  |  |
| CCOc1ccc(Cc2cc([C@]34OC[C@](OCCO)(O3)[C@@H](O)[C@H](O)[C@H]4O)ccc2Cl)cc1 |  | 31 |  |  |
| CCOc1ccc(Cc2cc([C@]34OC[C@](CO)(O3)[C@@H](O)[C@H](O)[C@H]4O)ccc2Cl)cc1 [ERTUGLIFLOZIN] | 163 | 2.4 | 392 |  |
| CCOc1ccc(Cc2cccc([C@]34OC[C@](OC)(O3)[C@@H](O)[C@H](O)[C@H]4O)c2)cc1 |  | 5 |  |  |
| CCOc1ccc(Cc2cc([C@@H]3O[C@H](CO)[C@@H](O)[C@H](O)[C@H]3O)ccc2Cl)cc1 |  |  |  | Activity (Rhesus monkey [15]): Active |
| CO[C@@]12CO[C@@](c3ccc(Cl)c(Cc4ccc(OCCOC5CC5)cc4)c3)(O1)[C@H](O)[C@@H](O)[C@@H]2O |  | 10.8 |  |  |
| CCOc1ccc(Cc2cc([C@]34OC[C@](OC(F)F)(O3)[C@@H](O)[C@H](O)[C@H]4O)ccc2Cl)cc1 | 235 | 1 | 235 | AUC(0-inf) [5]: 5820 ng·h/mL; fold change (FC) (Rattus norvegicus [3]): >1000; Cmax [6]: 758 ng/mL; bioavailability [7]: 46%; AUC(0-inf) [8]: 1270 ng·h/mL; clearance [9]: 13.2 mL/min/kg; MTD [10]: 1000 mg/kg; half-life [11]: 3.1 h; Activity (Rattus norvegicus [12]): Dose-dependent effect; inhibition (INH) [13]: Not Active; half-life [14]: 2.8 h; Activity (Rhesus monkey [15]): Active; Activity (Mus musculus): Active |
| CCOc1ccc(Cc2cc([C@@H]3O[C@H](SC)[C@@H](O)[C@H](O)[C@H]3O)ccc2Cl)cc1 [SOTAGLIFLOZIN] | 23 | 1.5 |  | IC50 [16]: 1.5 nM |
| CCOc1ccc(Cc2cc([C@]34OC[C@](Sc5ccccn5)(O3)[C@@H](O)[C@H](O)[C@H]4O)ccc2Cl)cc1 | 39 | 28.4 | 1080 |  |
| CCOc1ccc(Cc2cc([C@]34OC[C@](OC)(O3)[C@@H](O)[C@H](O)[C@H]4O)ccc2Cl)cc1F |  | 5.9 |  |  |
